Values after ≈ are worked out from the molar mass of the structure shown.
What was measured:
Solubility in water = assay type: physicochemical
How it was run: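 Water solubility measured at 20°C, reported in mg/L.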

Marssonina blotch = test: Field trials, apple Marssonina blotch; assay type: in vivo; settings: PARADE 15FL; field trials Aomori Prefecture 2010 and 2013
[1] = system: SDH derived from Sclerotinia minor; test: SDH inhibition, DCIP method; assay type: biochemical; settings: read-out: SDH IC50
[2] = molecular target: SDH derived from Botrytis cinerea (Botrytis cinerea, UniProt A0A384J5E4+D2IH01+D2IH03); test: SDH inhibition, DCIP method; assay type: biochemical
[3] = molecular target: SDH derived from Blumeria graminis (Blumeria graminis, UniProt N1J5Q8+N1JC31+N1JIS1); test: SDH inhibition, DCIP method; assay type: biochemical
[4] = molecular target: SDH derived from Venturia inaequalis (Venturia inaequalis, UniProt A0A0H4U4T0+A0A370JIY7+A0A8H3Z7E8); test: SDH inhibition, DCIP method; assay type: biochemical; settings: read-out: SDH IC50
Sequence of SDH derived from Venturia inaequalis (A0A0H4U4T0 26-281): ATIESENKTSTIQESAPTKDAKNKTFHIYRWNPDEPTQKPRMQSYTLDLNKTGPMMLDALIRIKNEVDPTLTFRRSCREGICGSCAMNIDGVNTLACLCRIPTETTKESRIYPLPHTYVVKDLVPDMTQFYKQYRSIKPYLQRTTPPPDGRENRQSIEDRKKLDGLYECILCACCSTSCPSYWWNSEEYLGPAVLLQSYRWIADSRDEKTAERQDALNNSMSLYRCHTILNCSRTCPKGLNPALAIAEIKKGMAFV
Sequence of SDH derived from Venturia inaequalis (A0A370JIY7 44-187): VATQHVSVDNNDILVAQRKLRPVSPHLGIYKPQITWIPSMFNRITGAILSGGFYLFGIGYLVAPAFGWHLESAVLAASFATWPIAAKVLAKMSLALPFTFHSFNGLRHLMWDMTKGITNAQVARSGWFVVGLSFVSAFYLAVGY
Sequence of SDH derived from Venturia inaequalis (A0A8H3Z7E8 72-200): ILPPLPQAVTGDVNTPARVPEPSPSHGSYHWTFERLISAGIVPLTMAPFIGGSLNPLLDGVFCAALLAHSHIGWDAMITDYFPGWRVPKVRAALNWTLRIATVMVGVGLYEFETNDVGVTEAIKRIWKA
Sequence of SDH derived from Venturia inaequalis (A0A8H3ZBE1 860-1473 partner): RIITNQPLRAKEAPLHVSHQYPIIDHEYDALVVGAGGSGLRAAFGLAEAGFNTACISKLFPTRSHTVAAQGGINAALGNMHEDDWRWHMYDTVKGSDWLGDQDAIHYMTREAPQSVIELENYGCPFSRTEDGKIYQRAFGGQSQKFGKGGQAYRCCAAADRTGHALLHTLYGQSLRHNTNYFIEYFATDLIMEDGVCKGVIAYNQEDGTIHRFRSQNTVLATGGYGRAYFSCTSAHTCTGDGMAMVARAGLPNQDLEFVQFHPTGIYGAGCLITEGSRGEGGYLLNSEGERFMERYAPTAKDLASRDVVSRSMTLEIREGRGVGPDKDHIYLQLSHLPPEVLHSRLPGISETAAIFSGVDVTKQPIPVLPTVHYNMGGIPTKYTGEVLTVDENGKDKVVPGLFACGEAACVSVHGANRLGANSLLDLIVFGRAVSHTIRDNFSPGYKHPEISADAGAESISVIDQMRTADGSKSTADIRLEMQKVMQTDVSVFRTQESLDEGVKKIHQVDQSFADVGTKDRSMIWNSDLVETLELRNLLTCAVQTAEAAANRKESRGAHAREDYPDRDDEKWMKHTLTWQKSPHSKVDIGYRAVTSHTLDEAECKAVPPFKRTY

[5] = system: SDH derived from Alternaria brassicae; test: SDH inhibition, DCIP method; assay type: biochemical; settings: read-out: SDH IC50
[6] = molecular target: SDH derived from Magnaporthe oryzae (Pyricularia oryzae, UniProt A0ABQ8NN34+G4N2P5+G4NB04); assay type: biochemical; settings: read-out: SDH IC50
[7] = molecular target: SDH derived from Puccinia recondita (Puccinia triticina, UniProt A0A0C4ES27+A0A180H0E4+A0A915VLF5); test: SDH inhibition, DCIP method; assay type: biochemical; settings: read-out: SDH IC50
[8] = molecular target: SDH derived from Rhizoctonia solani (Rhizoctonia solani, UniProt A0A074S2N8+A0A0B7FBK7+A0A0B7FK09); test: SDH inhibition, DCIP method; assay type: biochemical; settings: read-out: SDH IC50
[9] = system: SDH derived from Pythium aphanidermatum; test: SDH inhibition, DCIP method; assay type: biochemical
[10] = molecular target: SDH derived from Brassica oleracea (Cabbage) (Brassica oleracea, UniProt A0A0D3B707+A0A0D3E0G9+A0A0D3EGP9); test: SDH inhibition, DCIP method; assay type: biochemical; settings: nontarget SDH
Sequence of SDH derived from Brassica oleracea (Cabbage) (A0A0D3E0G9 29-281): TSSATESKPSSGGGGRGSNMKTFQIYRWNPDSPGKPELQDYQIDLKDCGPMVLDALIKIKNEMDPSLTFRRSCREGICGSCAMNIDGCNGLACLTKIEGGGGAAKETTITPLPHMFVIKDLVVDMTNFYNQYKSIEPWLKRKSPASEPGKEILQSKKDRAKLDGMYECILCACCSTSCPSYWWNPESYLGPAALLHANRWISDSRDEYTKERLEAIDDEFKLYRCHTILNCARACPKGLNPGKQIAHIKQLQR
Sequence of SDH derived from Brassica oleracea (Cabbage) (A0A0D3EGP9 103-213): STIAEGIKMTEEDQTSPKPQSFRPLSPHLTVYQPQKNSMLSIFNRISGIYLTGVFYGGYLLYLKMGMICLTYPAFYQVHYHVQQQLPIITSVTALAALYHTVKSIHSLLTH
Sequence of SDH derived from Brassica oleracea (Cabbage) (A0A0D3B707 83-139): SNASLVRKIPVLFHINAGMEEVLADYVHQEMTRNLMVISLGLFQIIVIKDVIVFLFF
Sequence of SDH derived from Brassica oleracea (Cabbage) (A0A0D3D8D6 28-626 partner): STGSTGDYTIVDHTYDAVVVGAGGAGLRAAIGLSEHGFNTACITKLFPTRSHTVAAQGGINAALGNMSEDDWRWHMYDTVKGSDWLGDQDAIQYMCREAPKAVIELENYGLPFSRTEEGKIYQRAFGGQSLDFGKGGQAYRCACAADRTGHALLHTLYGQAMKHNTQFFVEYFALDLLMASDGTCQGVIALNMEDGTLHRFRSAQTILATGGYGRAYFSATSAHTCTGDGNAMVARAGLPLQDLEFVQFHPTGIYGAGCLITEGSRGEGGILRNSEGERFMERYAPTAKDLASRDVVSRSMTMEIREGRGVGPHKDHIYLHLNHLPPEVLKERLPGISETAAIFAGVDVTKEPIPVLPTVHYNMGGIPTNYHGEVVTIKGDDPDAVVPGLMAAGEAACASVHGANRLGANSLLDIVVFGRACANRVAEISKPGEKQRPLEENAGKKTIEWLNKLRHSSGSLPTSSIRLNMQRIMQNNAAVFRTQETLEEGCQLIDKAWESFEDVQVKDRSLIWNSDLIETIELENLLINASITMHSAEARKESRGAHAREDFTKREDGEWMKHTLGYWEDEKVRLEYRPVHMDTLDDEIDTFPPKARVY

[11] = molecular target: SDH derived from Solanum lycopersicum (Tomato) (Solanum lycopersicum, UniProt D2KQI9+Q952Q7+Q952R1); test: SDH inhibition, DCIP method; assay type: biochemical; settings: nontarget SDH
[12] = molecular target: SDH derived from Cucumis sativus (Cucumber) (Cucumis sativus, UniProt A0A0A0LBZ3+G3EIY8+G3EJ03); test: SDH inhibition, DCIP method; assay type: biochemical; settings: nontarget SDH
Sequence of SDH derived from Cucumis sativus (Cucumber) (A0A0A0LBZ3 28-277): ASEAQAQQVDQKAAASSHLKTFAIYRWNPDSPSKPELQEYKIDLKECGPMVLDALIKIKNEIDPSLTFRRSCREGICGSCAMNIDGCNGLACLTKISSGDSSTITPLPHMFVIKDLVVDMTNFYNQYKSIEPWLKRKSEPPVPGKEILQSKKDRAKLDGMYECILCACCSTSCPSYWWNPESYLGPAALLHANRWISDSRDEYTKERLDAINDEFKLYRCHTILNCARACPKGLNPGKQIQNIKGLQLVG
Sequence of SDH derived from Cucumis sativus (Cucumber) (G3EIY8 1-105): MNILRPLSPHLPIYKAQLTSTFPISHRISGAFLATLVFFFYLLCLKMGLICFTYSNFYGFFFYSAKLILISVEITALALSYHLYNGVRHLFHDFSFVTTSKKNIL
Sequence of SDH derived from Cucumis sativus (Cucumber) (G3EJ03 1-144): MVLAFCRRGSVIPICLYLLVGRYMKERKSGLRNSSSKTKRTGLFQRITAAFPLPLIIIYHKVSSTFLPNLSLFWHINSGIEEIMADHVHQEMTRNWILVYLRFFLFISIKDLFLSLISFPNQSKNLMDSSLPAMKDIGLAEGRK
Sequence of SDH derived from Cucumis sativus (Cucumber) (A0A0A0KUM6 34-635 partner): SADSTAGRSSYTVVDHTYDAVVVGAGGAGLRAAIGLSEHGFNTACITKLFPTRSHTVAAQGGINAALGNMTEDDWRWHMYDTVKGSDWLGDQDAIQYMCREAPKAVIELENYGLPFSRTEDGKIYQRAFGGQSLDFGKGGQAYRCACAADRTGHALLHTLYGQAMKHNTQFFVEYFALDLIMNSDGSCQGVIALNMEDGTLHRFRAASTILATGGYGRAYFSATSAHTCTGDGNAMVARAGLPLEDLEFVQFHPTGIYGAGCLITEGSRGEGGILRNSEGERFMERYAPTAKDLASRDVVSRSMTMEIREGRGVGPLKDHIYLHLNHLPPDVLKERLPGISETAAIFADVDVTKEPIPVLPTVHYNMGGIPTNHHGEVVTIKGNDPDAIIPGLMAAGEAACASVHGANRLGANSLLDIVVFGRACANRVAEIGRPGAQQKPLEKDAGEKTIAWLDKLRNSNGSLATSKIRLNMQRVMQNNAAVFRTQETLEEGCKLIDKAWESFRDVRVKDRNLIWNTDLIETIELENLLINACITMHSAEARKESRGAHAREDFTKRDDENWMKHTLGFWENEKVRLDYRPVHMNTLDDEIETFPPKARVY

[13] = molecular target: SDH derived from Mus musculus (Mouse) (Mus musculus, UniProt Q9CQA3+Q9CXV1+Q9CZB0); test: SDH inhibition, DCIP method; assay type: biochemical
Sequence of SDH derived from Mus musculus (Mouse) (Q9CQA3 31-282): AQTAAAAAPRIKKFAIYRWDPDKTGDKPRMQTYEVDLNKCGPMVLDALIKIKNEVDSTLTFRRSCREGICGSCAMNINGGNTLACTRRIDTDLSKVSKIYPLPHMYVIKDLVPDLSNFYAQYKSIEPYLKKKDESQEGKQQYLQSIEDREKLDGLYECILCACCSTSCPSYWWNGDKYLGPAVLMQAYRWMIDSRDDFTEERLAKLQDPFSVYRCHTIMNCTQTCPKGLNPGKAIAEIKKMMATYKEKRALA
Sequence of SDH derived from Mus musculus (Mouse) (Q9CZB0 30-169): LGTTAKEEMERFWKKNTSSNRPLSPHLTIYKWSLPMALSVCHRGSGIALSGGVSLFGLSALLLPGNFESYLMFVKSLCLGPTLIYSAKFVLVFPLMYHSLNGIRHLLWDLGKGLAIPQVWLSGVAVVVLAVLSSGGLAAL
Sequence of SDH derived from Mus musculus (Mouse) (Q9CXV1 57-159): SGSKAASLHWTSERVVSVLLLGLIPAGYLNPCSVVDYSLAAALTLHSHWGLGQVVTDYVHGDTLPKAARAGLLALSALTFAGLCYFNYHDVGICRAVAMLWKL
Sequence of SDH derived from Mus musculus (Mouse) (Q8K2B3 43-664 partner): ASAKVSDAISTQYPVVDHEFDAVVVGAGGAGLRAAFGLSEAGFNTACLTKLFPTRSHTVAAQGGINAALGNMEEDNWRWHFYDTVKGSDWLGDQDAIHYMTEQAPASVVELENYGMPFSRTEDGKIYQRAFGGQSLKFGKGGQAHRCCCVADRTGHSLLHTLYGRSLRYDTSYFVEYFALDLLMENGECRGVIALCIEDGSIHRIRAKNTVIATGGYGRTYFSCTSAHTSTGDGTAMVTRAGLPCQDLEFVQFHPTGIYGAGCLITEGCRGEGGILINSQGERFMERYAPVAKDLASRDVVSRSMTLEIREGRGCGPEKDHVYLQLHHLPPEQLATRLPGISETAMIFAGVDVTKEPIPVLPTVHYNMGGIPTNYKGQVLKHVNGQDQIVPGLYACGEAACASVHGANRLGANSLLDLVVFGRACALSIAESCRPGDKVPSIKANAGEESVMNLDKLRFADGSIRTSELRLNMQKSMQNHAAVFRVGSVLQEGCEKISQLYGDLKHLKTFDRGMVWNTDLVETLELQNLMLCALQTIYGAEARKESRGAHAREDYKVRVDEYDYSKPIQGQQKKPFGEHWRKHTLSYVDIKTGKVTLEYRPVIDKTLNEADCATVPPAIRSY

Gray mold (Cucumber) = settings: cited from earlier work
Brown rust (Wheat) = settings: cited from earlier work
Powdery mildew (Barley) = settings: cited from earlier work
Sclerotinia sclerotiorum = settings: cited from earlier work

In the case of `O=C(Nc1ccccc1-c1ccc(F)c(F)c1)c1nccnc1C(F)(F)F` [Compound 9, N-(3′,4′-difluorobiphenyl-2-yl)-3-(trifluoromethyl)pyrazine-2-carboxamide], the solubility (Solubility in water) is reported as 2.32 µg/mL (≈ 6.12 µM), the “residual activity against Marssonina blotch of apple” value (Marssonina blotch) is reported as “excellent residual activity” and the IC50 [1] is reported as 0.7 nM. The IC50 [2] was 4.1 nM, the IC50 [3] was 5.8 nM and the IC50 [4] was 18.9 nM. It also gave an IC50 [5] of 2.1 nM, an IC50 [6] of 2500 nM and an IC50 [7] of 14.4 nM. The IC50 [8] was 5.9 nM, the SDH inhibitory activity ([9]; oomycete Pythium aphanidermatum) was “no inhibitory activity” and the IC50 ([9]; read-out: SDH IC50, Pythium aphanidermatum) was greater than 8000 nM. The SDH inhibitory activity [10] was “did not show any inhibitory activity”, the SDH inhibitory activity [11] was “did not show any inhibitory activity” and the SDH inhibitory activity [12] was “did not show any inhibitory activity”. The IC50 [13] was greater than 32000 nM, the SDH inhibitory activity ([13]; nontarget SDH, mice) was “did not show any inhibitory activity” and the “Fungicidal activity EC80, Gray mold (Cucumber)” value (Gray mold (Cucumber)) was 2–10 mg a.i./L. For the same compound, the “Fungicidal activity EC80, Brown rust (Wheat)” value (Brown rust (Wheat)) was 0.5–2 mg a.i./L, the “Fungicidal activity EC80, Powdery mildew (Barley)” value (Powdery mildew (Barley)) was 0.5–2 mg a.i./L and the “inhibition activity against apothecium formation” value (Sclerotinia sclerotiorum) was “exhibits inhibition activity”.

Source: publication PMC7453301 (Journal of Pesticide Science, 2020)
